Experimental data published in ChEMBL document CHEMBL4049449, “Discovery of a Novel Class of Survival Motor Neuron 2 Splicing Modifiers for the Treatment of Spinal Muscular Atrophy” (J Med Chem, 2017).
Converted amounts (≈) assume the structure as drawn.

How the values were obtained:
[1] = tested on: Salmonella typhimurium; test: Genotoxicity in Salmonella typhimurium TA1535 in presence of rat liver S9 fraction by Ames test; type: toxicity; conditions: salmonella enterica subsp. enterica serovar typhimurium
Procedure, shortened: (§1)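 Ames plate incorporation: strains grown overnight at 37 °C in nutrient broth (TA102 with 0.3 μg/mL tetracycline). Compound at 20–2000 μg/plate in top agar with histidine/biotin, plus rat liver S9 mix (NADP, glucose 6-phosphate, KCl, MgCl2, pH 7.4 phosphate). Vogel–Bonner plates incubated 37 °C, 2 days; colonies counted by image analysis. Positive: dose-dependent ≥2-fold (TA1535, TA98) or ≥1.5-fold (TA97, TA100, TA102) rise over background.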

[2] = tested on: Salmonella typhimurium; test: Genotoxicity in Salmonella typhimurium TA97 in presence of rat liver S9 fraction by Ames test; type: toxicity; conditions: salmonella enterica subsp. enterica serovar typhimurium; procedure, shortened: as §1
[3] = tested on: Salmonella typhimurium; test: Genotoxicity in Salmonella typhimurium TA98 in presence of rat liver S9 fraction by Ames test; type: toxicity; conditions: salmonella enterica subsp. enterica serovar typhimurium; procedure, shortened: as §1
[4] = tested on: Salmonella typhimurium; test: Genotoxicity in Salmonella typhimurium TA100 in presence of rat liver S9 fraction by Ames test; type: toxicity; conditions: salmonella enterica subsp. enterica serovar typhimurium; procedure, shortened: as §1
[5] = tested on: Salmonella typhimurium; test: Genotoxicity in Salmonella typhimurium TA102 in presence of rat liver S9 fraction by Ames test; type: toxicity; conditions: salmonella enterica subsp. enterica serovar typhimurium; procedure, shortened: as §1
[6] = Glutathione reactivity assessed as GSH adduct formation
[7] = biological target: hERG (KCNH2) (Homo sapiens, UniProt Q12809); test: Inhibition of human ERG channel
[8] = biological target: Cytochrome P450 3A4 (Homo sapiens, UniProt P08684); test: Inhibition of CYP3A4 (unknown origin); type: ADME
[9] = biological target: Cytochrome P450 2D6 (Homo sapiens, UniProt P10635); test: Inhibition of CYP2D6 (unknown origin); type: ADME
[10] = biological target: Cytochrome P450 2C9 (Homo sapiens, UniProt P11712); test: Inhibition of CYP2C9 (unknown origin); type: ADME
[11] = Solubility of the compound in phosphate buffer solution at pH 6.5 by HPLC-UV analysis; type: physicochemical
Procedure, shortened: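 Lysa: duplicate samples from 10 mM DMSO stocks, DMSO evaporated, residue taken up in 0.05 M phosphate buffer pH 6.5, stirred 1 h, shaken 2 h, left overnight, filtered. Filtrate and its 1/10 dilution were read by direct UV or HPLC-UV against a four-point calibration; range 0–666 μg/mL for MW 500.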

[12] = Permeability of the compound by PAMPA; type: physicochemical; conditions: read-out: permeability
Procedure, shortened: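 Parallel artificial membrane permeability: phospholipid-coated filter plate sandwiched between donor compound/buffer and acceptor buffer. Donor concentration at start was compared with donor and acceptor concentrations at end time, giving Pe (10−6 cm/s); membrane retention was also determined.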

[13] = Octanol-phosphate buffer partition co-efficient, log D of the compound at pH 7.4 after 24 hrs by shake flask method; type: physicochemical
Procedure, shortened: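 CAMDIS shake-flask variant: PVDF membranes impregnated with 1-octanol dipped in 25 mM phosphate buffer pH 7.4 containing compound, shaken 24 h at 23 °C. Two octanol/water ratios were run for hydrophilic or lipophilic compounds. Aqueous concentration was measured by LC/MS with and without octanol, and log D was calculated from the difference and the phase ratio.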

[14] = species on record: Homo sapiens; test: Modulation of patient derived full length SMN2 pre mRNA splicing assessed as inclusion of exon 7
[15] = species on record: Homo sapiens; test: Modulation of patient derived full length SMN2 pre mRNA splicing assessed as restoration of functional SMN2 to protein level
[16] = tested on: Plasma; test: Drug metabolism in human plasma assessed as amide bond hydrolysis at 1 uM after 15 to 300 mins by LC-MS/MS analysis; type: ADME, cell-free
[17] = tested on: Plasma; test: Drug metabolism in mouse plasma assessed as amide bond hydrolysis at 1 uM after 15 to 300 mins by LC-MS/MS analysis; type: ADME, cell-free
[18] = tested on: Plasma; test: Drug metabolism in rat plasma assessed as amide bond hydrolysis at 1 uM after 15 to 300 mins by LC-MS/MS analysis; type: ADME, cell-free
[19] = Stability at various pH levels assessed as amide bond hydrolysis; type: physicochemical
[20] = tested on: P-gp; test: Substrate activity at mouse P-gp assessed as efflux ratio; type: ADME; conditions: not told
[21] = Ratio of drug level in wild type FVB mouse brain to plasma at 10 mg/kg, po; type: ADME, organism-based; conditions: read-out: BPR
[22] = Fraction unbound in human plasma; type: ADME, cell-free
[23] = Fraction unbound in mouse plasma; type: ADME, cell-free
[24] = Total AUC in wild type FVB mouse plasma at 10 mg/kg, po qd for 10 days by LC-MS/MS analysis; type: ADME, organism-based; parameters: dose 10 mg/kg, route oral, time AUCmax
[25] = tested on: Mus musculus; test: Unbound AUC in C/C-Allele SMA FVB mouse plasma at 10 mg/kg, po qd for 10 days by LC-MS/MS analysis; type: ADME, organism-based; conditions: in vivo, 240 h
[26] = tested on: Mus musculus; test: Induction of SMN protein levels in C/C-Allele SMA FVB mouse brain at 3 mg/kg, po qd for 10 days measured 1 hr post last dose by HTRF assay relative to control; type: functional
Procedure, shortened: (§2)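 Adult C/C-allele SMA mice dosed orally once daily for 10 days at 1, 3 or 10 mg/kg. SMN protein in brain and quadriceps was expressed as % increase over vehicle-treated animals.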

[27] = tested on: Mus musculus; test: Induction of SMN protein levels in C/C-Allele SMA FVB mouse brain at 10 mg/kg, po qd for 10 days measured 1 hr post last dose by HTRF assay relative to control; type: functional; procedure, shortened: as §2
[28] = tested on: Mus musculus; test: Induction of SMN protein levels in C/C-Allele SMA FVB mouse quadriceps muscle at 1 mg/kg, po qd for 10 days measured 1 hrs post last dose by HTRF assay relative to control; type: functional; procedure, shortened: as §2
[29] = tested on: Mus musculus; test: Induction of SMN protein levels in C/C-Allele SMA FVB mouse quadriceps muscle at 3 mg/kg, po qd for 10 days measured 1 hrs post last dose by HTRF assay relative to control; type: functional; procedure, shortened: as §2
[30] = tested on: Mus musculus; test: Induction of SMN protein levels in C/C-Allele SMA FVB mouse quadriceps muscle at 10 mg/kg, po qd for 10 days measured 1 hrs post last dose by HTRF assay relative to control; type: functional; procedure, shortened: as §2
[31] = Total AUC in neonatal wild type FVB mouse plasma at 3 mg/kg, ip qd for 10 days by LC-MS/MS analysis; type: ADME, organism-based; parameters: dose 3 mg/kg, route intraperitoneal, time AUCmax
Procedure, shortened: (§3)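 Plasma AUC determined in a satellite group of neonatal (P10) wild-type mice dosed ip. Free AUC was calculated using the free fraction measured in serum from adult mice.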

[32] = tested on: Mus musculus; test: Unbound AUC in neonatal […] FVB mouse plasma at 3 mg/kg, ip qd administered from postnatal day 3 to day 9 by LC-MS/MS analysis; type: ADME, organism-based; conditions: in vivo; procedure, shortened: as §3
[33] = tested on: Mus musculus; test: Induction of SMN protein levels in neonatal delta7 FVB mouse brain at 0.3 mg/kg, ip qd administered from postnatal day 3 to day 9 measured 1 hr post last dose by HTRF assay relative to control; type: functional
[34] = tested on: Mus musculus; test: Induction of SMN protein levels in neonatal delta7 FVB mouse brain at 1 mg/kg, ip qd administered from postnatal day 3 to day 9 measured 1 hr post last dose by HTRF assay relative to control; type: functional
[35] = tested on: Mus musculus; test: Induction of SMN protein levels in neonatal delta7 FVB mouse brain at 3 mg/kg, ip qd administered from postnatal day 3 to day 9 measured 1 hr post last dose by HTRF assay relative to control; type: functional
[36] = tested on: Mus musculus; test: Induction of SMN protein levels in neonatal delta7 FVB mouse quadriceps muscle at 0.3 mg/kg, ip qd administered from postnatal day 3 to day 9 measured 1 hr post last dose by HTRF assay relative to control; type: functional
[37] = tested on: Mus musculus; test: Induction of SMN protein levels in neonatal delta7 FVB mouse quadriceps muscle at 1 mg/kg, ip qd administered from postnatal day 3 to day 9 measured 1 hr post last dose by HTRF assay relative to control; type: functional
[38] = tested on: Mus musculus; test: Induction of SMN protein levels in neonatal delta7 FVB mouse quadriceps muscle at 3 mg/kg, ip qd administered from postnatal day 3 to day 9 measured 1 hr post last dose by HTRF assay relative to control; type: functional
[39] = tested on: Mus musculus; test: Induction of SMN protein levels in C/C-Allele SMA FVB mouse brain administered as po qd for 10 days measured 1 hr post last dose by HTRF assay; type: functional, organism-based; procedure, shortened: as §2
[40] = Substrate activity at human P-gp; type: ADME
[41] = tested on: Mus musculus; test: Induction of SMN protein levels in C/C-Allele SMA FVB mouse brain at 1 mg/kg, po qd for 10 days measured 1 hr post last dose by HTRF assay relative to control; type: functional; procedure, shortened: as §2
[42] = tested on: Mus musculus; test: Induction of SMN protein levels in C/C-Allele SMA FVB mouse quadriceps muscle administered as po qd for 10 days measured 1 hr post last dose by HTRF assay; type: functional, organism-based; procedure, shortened: as §2
[43] = tested on: Mus musculus; test: Induction of SMN protein levels in neonatal delta7 FVB mouse quadriceps muscle administered as ip qd from postnatal day 3 to day 9 measured 1 hr post last dose by HTRF assay relative to control; type: functional, organism-based
[44] = tested on: Mus musculus; test: Induction of SMN protein levels in neonatal delta7 FVB mouse brain administered as ip qd from postnatal day 3 to day 9 measured 1 hr post last dose by HTRF assay relative to control; type: functional, organism-based

Cytochrome P450 2C9, sequence (P11712 whole entry): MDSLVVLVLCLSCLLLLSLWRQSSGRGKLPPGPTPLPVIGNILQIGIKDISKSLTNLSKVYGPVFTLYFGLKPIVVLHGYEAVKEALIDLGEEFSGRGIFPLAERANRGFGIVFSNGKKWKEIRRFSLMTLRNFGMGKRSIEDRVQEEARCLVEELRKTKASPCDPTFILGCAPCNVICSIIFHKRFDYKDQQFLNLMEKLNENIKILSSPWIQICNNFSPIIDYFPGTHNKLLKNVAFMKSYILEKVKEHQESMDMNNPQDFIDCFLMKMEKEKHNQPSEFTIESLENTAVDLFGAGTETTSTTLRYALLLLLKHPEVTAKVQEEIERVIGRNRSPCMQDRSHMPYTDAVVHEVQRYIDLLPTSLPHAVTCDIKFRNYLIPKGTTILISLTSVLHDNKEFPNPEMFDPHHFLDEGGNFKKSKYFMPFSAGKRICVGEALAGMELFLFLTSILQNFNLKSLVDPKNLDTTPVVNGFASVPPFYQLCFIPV
hERG (KCNH2), sequence (Q12809 whole entry): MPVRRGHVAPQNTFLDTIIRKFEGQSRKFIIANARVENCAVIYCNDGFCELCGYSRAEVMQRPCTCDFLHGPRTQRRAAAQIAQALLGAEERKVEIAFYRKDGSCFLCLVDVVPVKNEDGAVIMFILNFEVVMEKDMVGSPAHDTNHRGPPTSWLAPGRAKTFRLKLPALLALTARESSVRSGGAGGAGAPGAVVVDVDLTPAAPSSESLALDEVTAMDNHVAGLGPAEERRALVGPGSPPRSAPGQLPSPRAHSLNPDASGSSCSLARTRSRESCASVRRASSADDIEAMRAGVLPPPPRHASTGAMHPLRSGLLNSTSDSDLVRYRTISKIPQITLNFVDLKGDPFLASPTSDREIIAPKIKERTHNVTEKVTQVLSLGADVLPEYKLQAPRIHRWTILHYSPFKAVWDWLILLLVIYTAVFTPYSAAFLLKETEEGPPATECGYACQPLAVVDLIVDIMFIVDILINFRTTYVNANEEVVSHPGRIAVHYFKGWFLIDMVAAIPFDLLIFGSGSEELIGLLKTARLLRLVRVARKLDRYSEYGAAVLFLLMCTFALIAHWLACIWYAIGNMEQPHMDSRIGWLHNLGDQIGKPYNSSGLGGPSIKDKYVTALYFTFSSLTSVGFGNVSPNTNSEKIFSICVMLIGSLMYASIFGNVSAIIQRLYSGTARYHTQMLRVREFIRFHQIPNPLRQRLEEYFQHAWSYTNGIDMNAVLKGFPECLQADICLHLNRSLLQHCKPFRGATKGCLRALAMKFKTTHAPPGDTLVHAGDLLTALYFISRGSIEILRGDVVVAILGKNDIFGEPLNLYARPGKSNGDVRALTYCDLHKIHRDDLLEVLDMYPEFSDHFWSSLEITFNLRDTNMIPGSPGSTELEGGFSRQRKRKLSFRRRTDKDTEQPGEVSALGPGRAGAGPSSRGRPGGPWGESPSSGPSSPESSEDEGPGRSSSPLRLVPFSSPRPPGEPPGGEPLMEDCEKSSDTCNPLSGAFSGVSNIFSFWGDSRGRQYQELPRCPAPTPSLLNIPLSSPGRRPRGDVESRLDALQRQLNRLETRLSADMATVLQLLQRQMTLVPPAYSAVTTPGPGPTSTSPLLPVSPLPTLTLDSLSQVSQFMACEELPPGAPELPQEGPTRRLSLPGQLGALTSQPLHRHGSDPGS
Cytochrome P450 3A4, sequence (P08684 whole entry): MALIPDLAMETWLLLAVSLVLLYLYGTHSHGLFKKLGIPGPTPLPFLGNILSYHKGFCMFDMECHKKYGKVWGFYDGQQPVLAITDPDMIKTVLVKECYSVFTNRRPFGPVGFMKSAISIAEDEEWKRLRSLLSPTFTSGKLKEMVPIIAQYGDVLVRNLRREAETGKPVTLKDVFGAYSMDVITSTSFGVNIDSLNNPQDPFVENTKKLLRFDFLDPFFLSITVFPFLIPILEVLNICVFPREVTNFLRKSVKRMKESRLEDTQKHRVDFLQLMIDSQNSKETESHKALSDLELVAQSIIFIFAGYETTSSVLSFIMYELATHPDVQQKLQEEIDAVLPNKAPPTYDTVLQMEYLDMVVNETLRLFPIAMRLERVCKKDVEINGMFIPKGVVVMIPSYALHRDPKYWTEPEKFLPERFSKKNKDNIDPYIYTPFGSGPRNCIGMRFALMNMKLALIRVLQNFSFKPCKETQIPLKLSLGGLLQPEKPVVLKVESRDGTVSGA
Cytochrome P450 2D6, sequence (P10635 whole entry): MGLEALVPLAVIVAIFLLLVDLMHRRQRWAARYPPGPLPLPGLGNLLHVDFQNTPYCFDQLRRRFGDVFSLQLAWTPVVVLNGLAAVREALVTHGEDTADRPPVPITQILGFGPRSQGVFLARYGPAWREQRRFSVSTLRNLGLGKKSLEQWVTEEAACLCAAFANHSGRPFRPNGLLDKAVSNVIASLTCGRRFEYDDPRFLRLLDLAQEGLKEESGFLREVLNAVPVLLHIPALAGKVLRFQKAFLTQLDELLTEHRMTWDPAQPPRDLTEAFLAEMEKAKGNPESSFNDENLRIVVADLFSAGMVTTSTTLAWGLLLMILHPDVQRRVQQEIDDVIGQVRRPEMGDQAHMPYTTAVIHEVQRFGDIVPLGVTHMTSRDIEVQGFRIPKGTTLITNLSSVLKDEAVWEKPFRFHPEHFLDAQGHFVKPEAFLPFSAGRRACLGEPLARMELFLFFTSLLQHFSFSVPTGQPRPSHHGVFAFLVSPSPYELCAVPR

Cc1cn2cc(NC(=O)c3ccc(N4CCN(C)CC4)cc3)nc2c(C)n1
Activity [1]: Non-Toxic | Activity [2]: Non-Toxic | Activity [3]: Non-Toxic | Activity [4]: Non-Toxic | Activity [5]: Non-Toxic | Stability [6]: Stable | IC20 [7]: > 10 µM | IC50 [8]: > 50 µM | IC50 [9]: > 50 µM | IC50 [10]: > 50 µM | solubility [11]: 111 µg/mL (≈ 305 µM) | Papp [12]: 2.38 ×10⁻⁶ cm/s | logD at 24 h [13]: 2 | EC1.5 [14]: 660 nM | EC1.5 [15]: 3950 nM | Stability [16]: Stable | Stability [17]: Stable | Stability [18]: Stable | Stability [19]: Stable

Cc1cn2cc(NC(=O)c3ccc(N4CCNC(C)C4)cc3F)nc2c(C)n1 (stereo unspecified)
Activity [1]: Toxic | Activity [2]: Toxic | Activity [3]: Toxic | Activity [4]: Toxic | Activity [5]: Toxic | efflux ratio [20]: 4.1 | Kp [21]: 3.4 | fraction unbound [22]: 0.186 | fraction unbound [23]: 0.197 | AUC at 240 h [24]: 7900 ng·h/mL | fAUC [25]: 1580 ng·h/mL | Activity [26]: 24% | Activity [27]: 102% | Activity [28]: 13% | Activity [29]: 54% | Activity [30]: 152% | AUC at 240 h [31]: 3900 ng·h/mL | fAUC [32]: 790 ng·h/mL | Activity [33]: 24% | Activity [34]: 75% | Activity [35]: 150% | Activity [36]: 14% | Activity [37]: 24% | Activity [38]: 140% | Activity [39]: Dose-dependent effect | EC1.5 [14]: 52 nM | EC1.5 [15]: 98 nM | Activity [40]: Not Active | Activity [41]: 0% | Activity [42]: Dose-dependent effect | Activity [43]: Dose-dependent effect | Activity [44]: Dose-dependent effect
